Calls of active or inactive are those of the source. No cut-off for these calls is given here.
Tests used:
[1] = tested on: MIA PaCa-2; assay: Cytotoxicity against multidrug-resistant human MIAPaCa2 cells assessed as cell viability at 50 uM after 48 hrs by MTT assay; type: functional, cell-based
Outline: (§1)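 Cells left untreated or incubated at 50 μM for 48 h, with gemcitabine 50 μM as reference. Viability read by MTT.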

[2] = tested on: MCF7; assay: Cytotoxicity against human MCF7 cells assessed as cell viability after 48 hrs by MTT assay; type: functional, cell-based
Outline: (§2)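 Cells left untreated or incubated with compound over 50 nM to 200 μM for 48 h. Viability read by MTT. Values are mean SE of three independent experiments, and IC50 is taken from the dose-response curves.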

[3] = tested on: MIA PaCa-2; assay: Cell cycle arrest in multidrug-resistant human MIAPaCa2 cells assessed as accumulation at sub-G0/G1 phase after 48 hrs by propidium iodide staining based FACS flow cytometry (reference value: 1.17%); type: functional
[4] = tested on: MIA PaCa-2; assay: Induction of apoptosis in multidrug-resistant human MIAPaCa2 cells assessed as necrotic cells after 48 hrs using AnnexinV-FITC conjugated 7- AAD staining by flow cytometry (reference value: 0.17%); type: functional
[5] = tested on: MIA PaCa-2; assay: Induction of apoptosis in multidrug-resistant human MIAPaCa2 cells assessed as late apoptotic cells after 48 hrs using AnnexinV-FITC conjugated 7- AAD staining by flow cytometry (reference value: 0.21%); type: functional
[6] = tested on: MIA PaCa-2; assay: Induction of apoptosis in multidrug-resistant human MIAPaCa2 cells assessed as early apoptotic cells after 48 hrs using AnnexinV-FITC conjugated 7- AAD staining by flow cytometry (reference value: 2.54%); type: functional
[7] = tested on: MIA PaCa-2; assay: Induction of apoptosis in multidrug-resistant human MIAPaCa2 cells assessed as increase in caspase-3/7 activity after 48 hrs by caspase-Glo 3/7 assay; type: functional, cell-based
Outline: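 MiaPaCa-2 cells treated 48 h, with untreated and gemcitabine references. Caspase-3/7 activity measured. Run in triplicate.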

[8] = target: T1, Toll-like receptor 7 (Mus musculus) (UniProt P58681); assay: Activation of TLR7 in C57BL/6 mouse bone marrow dendritic cells assessed as increase of IL6 production after 24 hrs by ELISA; type: cell-based
T1 sequence (whole entry): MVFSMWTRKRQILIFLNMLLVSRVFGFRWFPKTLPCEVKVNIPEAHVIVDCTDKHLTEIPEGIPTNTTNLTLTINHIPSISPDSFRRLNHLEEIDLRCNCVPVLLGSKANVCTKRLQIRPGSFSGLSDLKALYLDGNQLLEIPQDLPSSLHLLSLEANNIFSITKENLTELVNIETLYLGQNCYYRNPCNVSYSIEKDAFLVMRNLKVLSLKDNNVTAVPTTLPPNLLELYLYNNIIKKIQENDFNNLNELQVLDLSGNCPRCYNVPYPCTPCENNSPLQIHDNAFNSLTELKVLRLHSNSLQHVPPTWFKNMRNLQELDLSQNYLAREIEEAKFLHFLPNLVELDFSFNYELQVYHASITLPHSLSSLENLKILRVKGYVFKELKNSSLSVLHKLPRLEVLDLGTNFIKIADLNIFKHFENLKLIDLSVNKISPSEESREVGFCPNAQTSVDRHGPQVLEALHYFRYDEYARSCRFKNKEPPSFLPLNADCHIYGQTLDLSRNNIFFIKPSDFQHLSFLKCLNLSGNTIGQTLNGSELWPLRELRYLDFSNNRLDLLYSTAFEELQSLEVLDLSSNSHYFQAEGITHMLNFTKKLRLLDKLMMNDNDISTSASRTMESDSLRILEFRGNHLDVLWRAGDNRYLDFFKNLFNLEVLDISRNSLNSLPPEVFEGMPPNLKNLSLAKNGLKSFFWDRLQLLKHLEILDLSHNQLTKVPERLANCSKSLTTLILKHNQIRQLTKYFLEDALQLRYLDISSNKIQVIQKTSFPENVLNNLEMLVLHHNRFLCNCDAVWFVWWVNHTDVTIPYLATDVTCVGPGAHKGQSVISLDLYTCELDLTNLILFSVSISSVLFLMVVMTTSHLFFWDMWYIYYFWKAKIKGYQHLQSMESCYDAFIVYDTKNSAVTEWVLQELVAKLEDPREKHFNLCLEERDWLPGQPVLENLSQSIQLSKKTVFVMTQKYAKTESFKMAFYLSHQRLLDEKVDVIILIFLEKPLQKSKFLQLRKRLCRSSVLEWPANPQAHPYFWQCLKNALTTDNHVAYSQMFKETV
Outline: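 Bone marrow dendritic cells from wild-type mice, left untreated or stimulated with two doses for 24 h. IL-6 in culture supernatants measured by ELISA. Mean SD of four mice per group.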

[9] = tested on: Dendritic cell; assay: Immunostimulatory activity against wild type C57BL/6 mouse bone marrow dendritic cells assessed as increase in IL-12p40 level at 3 to 10 uM after 24 hrs by ELISA; type: functional, cell-based
Outline: (§3)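 Bone marrow dendritic cells from wild-type, TLR3−/−, TLR7−/− and TLR9−/− mice, left untreated or stimulated with different doses for 24 h. IL-12p40 protein in culture supernatants measured by ELISA.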

[10] = tested on: Dendritic cell; assay: Immunostimulatory activity against TLR3-deficient C57BL/6 mouse bone marrow dendritic cells assessed as increase in IL-12p40 level at 3 to 10 uM after 24 hrs by ELISA; type: functional, cell-based; outline: as §3
[11] = tested on: Dendritic cell; assay: Immunostimulatory activity against TLR9-deficient C57BL/6 mouse bone marrow dendritic cells assessed as increase in IL-12p40 level at 3 to 10 uM after 24 hrs by ELISA; type: functional, cell-based; outline: as §3
[12] = tested on: Dendritic cell; assay: Immunostimulatory activity against TLR7-deficient C57BL/6 mouse bone marrow dendritic cells assessed as increase in IL-12p40 level at 10 uM after 24 hrs by ELISA; type: functional, cell-based; outline: as §3
[13] = tested on: MIA PaCa-2; assay: Induction of apoptosis in multidrug-resistant human MIAPaCa2 cells assessed as increase in DNA/histone nucleosome release after 48 hrs by ELISA relative to control; type: functional
Outline: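 MiaPaCa-2 cells treated 48 h, with untreated and gemcitabine references. Cytoplasmic DNA/histone nucleosome release detected by ELISA and compared with untreated cells. Run in triplicate.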

[14] = tested on: Capan-2; assay: Cytotoxicity against human Capan2 cells assessed as cell viability at 50 uM after 48 hrs by MTT assay; type: functional, cell-based; outline: as §1
[15] = tested on: PANC-1; assay: Cytotoxicity against human PANC1 cells assessed as cell viability at 50 uM after 48 hrs by MTT assay; type: functional, cell-based; outline: as §1
[16] = tested on: PC-3; assay: Cytotoxicity against human PC3 cells assessed as cell viability at 50 uM after 48 hrs by MTT assay; type: functional, cell-based; outline: as §1
[17] = tested on: HeLa; assay: Cytotoxicity against human HeLa cells assessed as cell viability at 50 uM after 48 hrs by MTT assay; type: functional, cell-based; outline: as §1
[18] = tested on: MCF7; assay: Cytotoxicity against human MCF7 cells assessed as cell viability at 50 uM after 48 hrs by MTT assay; type: functional, cell-based; outline: as §1
[19] = tested on: MIA PaCa-2; assay: Cytotoxicity against multidrug-resistant human MIAPaCa2 cells assessed as cell viability after 48 hrs by MTT assay; type: functional, cell-based; outline: as §2
[20] = tested on: Capan-2; assay: Cytotoxicity against human Capan2 cells assessed as cell viability after 48 hrs by MTT assay; type: functional, cell-based; outline: as §2
[21] = tested on: PANC-1; assay: Cytotoxicity against human PANC1 cells assessed as cell viability after 48 hrs by MTT assay; type: functional, cell-based; outline: as §2
[22] = tested on: PC-3; assay: Cytotoxicity against human PC3 cells assessed as cell viability after 48 hrs by MTT assay; type: functional, cell-based; outline: as §2
[23] = tested on: HeLa; assay: Cytotoxicity against human HeLa cells assessed as cell viability after 48 hrs by MTT assay; type: functional, cell-based; outline: as §2

## COC(=O)c1nc(-c2cn(Cc3ccc4cc5ccccc5cc4c3)nn2)n(COCCOC(C)=O)n1
[1]
  Activity: inactive

## COC(=O)c1nc(CCc2ccc3ccc4cccc5ccc2c3c45)n(COCCOC(C)=O)n1
[1]
  Activity: inactive

## COC(=O)c1nc(-c2cn(Cc3ccc4ccccc4c3)nn2)n(COCCOC(C)=O)n1
[1]
  Activity: inactive

## COC(=O)c1nc(-c2cn(Cc3ccc4ccc5cccc6ccc3c4c56)nn2)n(COCCOC(C)=O)n1
[2]
  Activity: Dose-dependent effect
[2]; MCF7, 48 h
  IC50: ≤ 10 µM
[3]
  Activity: 36.9%
[4]
  Activity: 0.41%
[5]
  Activity: 22.44%
[6]
  Activity: 28.48%
[7]
  Activity: Active
[8]
  Activity: Dose-dependent effect
[9]
  Activity: Active
[10]
  Activity: Active
[11]
  Activity: Active
[12]
  Activity: inactive
[13]
  fold change (FC): 15
[1]
  Activity: Active
[14]
  Activity: Active
[15]
  Activity: Active
[16]
  Activity: Active
[17]
  Activity: Active
[18]
  Activity: Active
[19]
  Activity: Dose-dependent effect
[19]; MIA PaCa-2, 48 h
  IC50: ≤ 10 µM
[20]
  Activity: Dose-dependent effect
[20]; Capan-2, 48 h
  IC50: ≤ 10 µM
[21]
  Activity: Dose-dependent effect
[21]; PANC-1, 48 h
  IC50: ≤ 10 µM
[22]
  Activity: Dose-dependent effect
[22]; PC-3, 48 h
  IC50: ≤ 10 µM
[23]
  Activity: Dose-dependent effect
  IC50: ≤ 10 µM

## COC(=O)c1nc(-c2cn(-c3ccc4ccc5cccc6ccc3c4c56)nn2)n(COCCOC(C)=O)n1
[1]
  Activity: inactive

## Nc1ccn([C@@H]2O[C@H](CO)[C@@H](O)C2(F)F)c(=O)n1 [GEMCITABINE]
[3]
  Activity: 7.9%
[4]
  Activity: 0.35%
[5]
  Activity: 0.86%
[6]
  Activity: 10.47%
[7]
  Activity: Active
[13]
  Activity: Active

## COC(=O)c1nc(-c2cn(Cc3ccccc3)nn2)n(COCCOC(C)=O)n1
[1]
  Activity: inactive

## COC(=O)c1nc(C#Cc2ccc3ccc4cccc5ccc2c3c45)n(COCCOC(C)=O)n1
[1]
  Activity: inactive

## COC(=O)c1nc(Nc2ccc3ccc4cccc5ccc2c3c45)n(COCCOC(C)=O)n1
[1]
  Activity: inactive

## NC(=O)c1nc(-c2cn(Cc3ccc4ccc5cccc6ccc3c4c56)nn2)n(COCCO)n1
[19]
  Activity: Active

## COC(=O)c1nc(-c2cn(Cc3ccc4ccc5cccc6ccc3c4c56)nn2)nn1COCCOC(C)=O
[1]
  Activity: inactive

## COC(=O)c1nc(-c2cn(Cc3ccc4ccc5cccc6ccc3c4c56)nn2)n([C@@H]2O[C@H](COC(C)=O)[C@@H](OC(C)=O)[C@H]2OC(C)=O)n1
[19]
  Activity: inactive
